Assay results taken from ChEMBL document CHEMBL1159095, “Synthesis and optimization of thiadiazole derivatives as a novel class of substrate competitive c-Jun N-terminal kinase inhibitors” (Bioorg Med Chem, 2010).
Active and inactive are the calls of the source. The calls are words filed in the database; no cut-off is given here.

Tests used:
[1] = biological target: T1, Mitogen-activated protein kinase 8 (Homo sapiens, UniProt P45983); assay: Inhibition of JNK1 by TR-FRET assay
Method in brief: (§1)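 LanthaScreen TR-FRET kinase assay. JNK1 at 35 ng/mL, ATF2 substrate at 400 nM and ATP at 0.2 μM in 50 mM HEPES pH 7.5, 10 mM MgCl2, 1 mM EGTA, 0.01% Brij-35, with compound. Reaction ran 1 hr at room temperature, then terbium-labelled antibody plus EDTA were added.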

[2] = biological target: T2, Mitogen-activated protein kinase 9 (Homo sapiens, UniProt P45984); assay: Displacement of biotin-labeled pep-JIP1from JNK2 by DELFIA assay
Method in brief: (§2)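 Added Eu-labelled anti-GST antibody (300 ng/ml; 1.9 nM), compound in DMSO and GST-JNK2 at 10 nM final. Incubated 1 hr at 0 °C, washed 5 times, enhancement solution added, fluorescence read after 10 min (ex 340, em 615 nm). Controls were unlabelled peptide and no-compound blanks.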
Target sequence in this assay (P45984 whole entry): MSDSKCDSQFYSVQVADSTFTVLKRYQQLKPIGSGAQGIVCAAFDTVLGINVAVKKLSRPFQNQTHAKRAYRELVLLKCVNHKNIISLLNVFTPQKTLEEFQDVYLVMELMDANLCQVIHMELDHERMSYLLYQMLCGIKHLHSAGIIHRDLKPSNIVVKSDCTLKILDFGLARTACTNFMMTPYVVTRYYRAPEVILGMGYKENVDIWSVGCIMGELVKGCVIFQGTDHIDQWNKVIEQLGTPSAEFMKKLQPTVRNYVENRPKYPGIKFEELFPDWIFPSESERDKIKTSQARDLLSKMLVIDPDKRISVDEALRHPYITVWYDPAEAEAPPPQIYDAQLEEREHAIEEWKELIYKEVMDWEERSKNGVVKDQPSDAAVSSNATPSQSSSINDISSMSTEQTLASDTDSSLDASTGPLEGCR

[3] = biological target: Mitogen-activated protein kinase 14 (Homo sapiens, UniProt Q16539); assay: Inhibition of p38alpha MAPK
Mitogen-activated protein kinase 14, sequence (Q16539 whole entry): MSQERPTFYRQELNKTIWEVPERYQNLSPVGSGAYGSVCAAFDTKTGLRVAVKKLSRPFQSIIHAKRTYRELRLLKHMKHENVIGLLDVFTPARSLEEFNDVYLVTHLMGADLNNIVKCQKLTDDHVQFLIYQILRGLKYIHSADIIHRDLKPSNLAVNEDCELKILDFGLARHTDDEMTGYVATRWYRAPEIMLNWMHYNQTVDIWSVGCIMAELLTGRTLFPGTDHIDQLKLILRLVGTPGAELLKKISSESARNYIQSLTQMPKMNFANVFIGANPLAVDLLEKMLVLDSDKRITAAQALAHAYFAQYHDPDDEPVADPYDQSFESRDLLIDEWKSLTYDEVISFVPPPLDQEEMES

[4] = biological target: RAC-alpha serine/threonine-protein kinase (Homo sapiens, UniProt P31749); assay: Inhibition of AKT
RAC-alpha serine/threonine-protein kinase, sequence (P31749 whole entry): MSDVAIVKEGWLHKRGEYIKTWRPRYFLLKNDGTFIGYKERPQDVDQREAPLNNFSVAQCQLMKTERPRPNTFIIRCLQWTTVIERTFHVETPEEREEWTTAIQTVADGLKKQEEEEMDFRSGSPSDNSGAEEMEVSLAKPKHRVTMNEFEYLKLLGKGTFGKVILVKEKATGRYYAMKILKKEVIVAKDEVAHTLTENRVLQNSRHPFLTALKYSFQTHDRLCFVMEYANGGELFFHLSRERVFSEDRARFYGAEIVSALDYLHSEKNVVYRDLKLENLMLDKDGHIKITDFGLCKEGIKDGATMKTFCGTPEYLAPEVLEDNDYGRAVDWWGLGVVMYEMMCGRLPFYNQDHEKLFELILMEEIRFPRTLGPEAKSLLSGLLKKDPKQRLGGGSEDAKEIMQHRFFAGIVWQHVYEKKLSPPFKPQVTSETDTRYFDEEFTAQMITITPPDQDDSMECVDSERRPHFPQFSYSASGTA

Furin = Furin (Homo sapiens, UniProt P09958); assay: Inhibition of FURIN
Furin, sequence (P09958 whole entry): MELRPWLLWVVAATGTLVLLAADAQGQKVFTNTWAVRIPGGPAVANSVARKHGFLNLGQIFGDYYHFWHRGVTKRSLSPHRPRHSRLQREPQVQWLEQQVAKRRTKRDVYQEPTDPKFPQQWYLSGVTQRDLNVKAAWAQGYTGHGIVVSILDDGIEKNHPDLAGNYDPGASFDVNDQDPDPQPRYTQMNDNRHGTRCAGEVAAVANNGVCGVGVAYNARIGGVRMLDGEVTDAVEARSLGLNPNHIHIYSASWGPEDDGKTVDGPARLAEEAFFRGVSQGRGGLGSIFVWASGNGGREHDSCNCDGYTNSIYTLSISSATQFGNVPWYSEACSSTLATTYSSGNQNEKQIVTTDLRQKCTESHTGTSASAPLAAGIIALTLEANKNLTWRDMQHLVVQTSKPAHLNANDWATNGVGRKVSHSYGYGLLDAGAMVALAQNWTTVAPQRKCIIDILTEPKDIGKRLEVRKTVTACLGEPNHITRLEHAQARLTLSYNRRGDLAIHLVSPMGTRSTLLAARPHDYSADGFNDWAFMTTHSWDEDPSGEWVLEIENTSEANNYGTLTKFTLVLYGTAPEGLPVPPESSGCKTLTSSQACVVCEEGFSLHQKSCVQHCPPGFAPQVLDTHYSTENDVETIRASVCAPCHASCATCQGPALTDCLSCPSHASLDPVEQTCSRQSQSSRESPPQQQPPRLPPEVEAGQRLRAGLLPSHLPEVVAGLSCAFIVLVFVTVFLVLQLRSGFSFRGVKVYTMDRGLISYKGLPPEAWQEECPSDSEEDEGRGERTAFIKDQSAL

Lethal factor = biological target: T3, Lethal factor (Bacillus anthracis, UniProt P15917); assay: Inhibition of Bacillus anthracis anthrax lethal factor
T3 sequence (P15917 whole entry): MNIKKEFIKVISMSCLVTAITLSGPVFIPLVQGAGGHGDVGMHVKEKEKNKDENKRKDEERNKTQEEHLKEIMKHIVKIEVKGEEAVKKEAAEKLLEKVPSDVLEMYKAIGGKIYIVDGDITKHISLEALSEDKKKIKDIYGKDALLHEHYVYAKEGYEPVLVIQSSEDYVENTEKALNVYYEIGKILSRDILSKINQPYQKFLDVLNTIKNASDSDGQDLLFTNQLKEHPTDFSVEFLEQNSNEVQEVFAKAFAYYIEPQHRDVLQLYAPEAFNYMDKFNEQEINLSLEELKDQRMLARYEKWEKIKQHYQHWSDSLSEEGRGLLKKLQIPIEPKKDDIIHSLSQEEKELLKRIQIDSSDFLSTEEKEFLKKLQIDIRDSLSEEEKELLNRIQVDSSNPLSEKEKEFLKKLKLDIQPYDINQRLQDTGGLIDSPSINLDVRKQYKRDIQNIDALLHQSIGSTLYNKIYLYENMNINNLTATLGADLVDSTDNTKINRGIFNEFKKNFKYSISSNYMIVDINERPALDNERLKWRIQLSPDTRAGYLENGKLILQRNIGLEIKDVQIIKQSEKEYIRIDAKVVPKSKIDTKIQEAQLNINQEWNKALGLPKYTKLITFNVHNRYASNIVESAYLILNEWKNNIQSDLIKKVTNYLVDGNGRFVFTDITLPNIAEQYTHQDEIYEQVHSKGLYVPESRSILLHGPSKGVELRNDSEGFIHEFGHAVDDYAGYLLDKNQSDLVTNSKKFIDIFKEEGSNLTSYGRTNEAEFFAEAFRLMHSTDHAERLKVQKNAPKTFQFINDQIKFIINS

[5] = Inhibition of JNK-mediated TNF-alpha-stimulated c-Jun phosphorylation by cell-based TR-FRET assay
Method in brief: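 HeLa cells stably expressing GFP-c-Jun(1-79) plated at 10000/well in Opti-MEM with 1% charcoal/dextran-treated FBS, no phenol red, and left overnight. Pretreated 60 min with compound, then stimulated 30 min with TNF-alpha at 2 ng/ml. Lysed in buffer containing 2 nM terbium anti-phospho-c-Jun (Ser73) antibody and equilibrated 1 h at room temperature. TR-FRET ratio Em520/Em490 read with excitation at 340 nm.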

[6] = Permeability assessed as drug flux at pH 7.4 by PAMPA assay; type: ADME
Method in brief: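 PAMPA: filter impregnated with 1-20% phospholipid in organic solvent over an acceptor plate of aqueous buffer at pH 7.4. Donor added from a 20 μM stock (DMSO <2%). An equilibrium plate was prepared in parallel, and percent flux was calculated from acceptor versus equilibrium concentrations. Reference compounds included.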

[7] = Metabolic stability in rat plasma assessed as compound remaining after 30 mins by LC/MS-MS; type: ADME, cell-free; conditions: read-out: Stability
Method in brief: (§3)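 Compound at 1 μM (2.5% final DMSO) incubated in fresh rat plasma at 37 °C. Reactions stopped at 0, 30 and 60 min with two volumes of methanol containing internal standard, then precipitated, centrifuged and analysed by LC-MS. Percent parent remaining relative to 0 min calculated from peak-area ratios to internal standard. Run in duplicate with a plasma-labile positive control.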

[8] = biological target: T1, Mitogen-activated protein kinase 8; assay: Inhibition of JNK1 up to 25 uM by TR-FRET assay
Method in brief: as §1, with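 “added. After a further hour, the 520/495 nm emission ratio was read.” for “added.”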

[9] = biological target: T2, Mitogen-activated protein kinase 9; assay: Displacement of biotin-labeled pep-JIP1from JNK2 at 50 uM by DELFIA assay; method in brief: as §2
Target sequence in this assay (P45984 whole entry, looked up): as the sequence (P45984 whole entry) above

[10] = Metabolic stability in rat plasma assessed as compound remaining after 60 mins by LC/MS-MS; type: ADME, cell-free; conditions: read-out: Stability; method in brief: as §3
[11] = biological target: Mitogen-activated protein kinase 9 (Homo sapiens, UniProt P45984, C163S); assay: Inhibition of JNK2 C163S mutant by isothermal calorimetry
Mitogen-activated protein kinase 9 (Homo sapiens, UniProt P45984, C163S), sequence (P45984 whole entry C163S): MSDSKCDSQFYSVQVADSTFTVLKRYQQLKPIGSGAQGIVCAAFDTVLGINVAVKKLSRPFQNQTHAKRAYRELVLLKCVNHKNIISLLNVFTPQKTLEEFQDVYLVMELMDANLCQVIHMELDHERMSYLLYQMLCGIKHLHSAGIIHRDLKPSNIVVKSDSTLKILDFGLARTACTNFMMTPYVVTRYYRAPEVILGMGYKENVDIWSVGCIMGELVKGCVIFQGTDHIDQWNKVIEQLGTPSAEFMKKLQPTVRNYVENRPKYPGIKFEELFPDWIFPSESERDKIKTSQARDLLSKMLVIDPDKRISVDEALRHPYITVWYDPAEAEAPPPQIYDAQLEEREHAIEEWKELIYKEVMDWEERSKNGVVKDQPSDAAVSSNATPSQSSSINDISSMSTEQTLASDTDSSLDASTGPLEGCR
Method in brief: (§4)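 Isothermal titration calorimetry at 25 °C. C163S or wild-type JNK2 at 50 μM in 20 mM sodium phosphate pH 7.4 with 5% DMSO and 0.01% Triton X-100. Titrant at 750 μM in the same buffer.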

[12] = biological target: T2, Mitogen-activated protein kinase 9; assay: Inhibition of wild-type JNK2 by isothermal calorimetry; method in brief: as §4
Target sequence in this assay (P45984 whole entry): as the sequence (P45984 whole entry) above

T1 sequence (P45983 whole entry): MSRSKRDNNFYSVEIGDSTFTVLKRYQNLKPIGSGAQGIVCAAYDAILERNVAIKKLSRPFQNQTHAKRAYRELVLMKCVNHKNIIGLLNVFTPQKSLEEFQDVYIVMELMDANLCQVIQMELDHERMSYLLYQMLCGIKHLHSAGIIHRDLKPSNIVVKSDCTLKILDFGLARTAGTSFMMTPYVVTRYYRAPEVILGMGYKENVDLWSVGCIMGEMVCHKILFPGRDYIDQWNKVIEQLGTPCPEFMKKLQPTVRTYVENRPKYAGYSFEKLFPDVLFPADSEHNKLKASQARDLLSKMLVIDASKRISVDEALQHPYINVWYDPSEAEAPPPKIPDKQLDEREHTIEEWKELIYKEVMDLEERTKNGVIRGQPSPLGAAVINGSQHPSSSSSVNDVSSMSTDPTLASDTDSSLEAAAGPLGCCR

SMILES	IC50 [1] [µM]	IC50 [2] [µM]	IC50 [3] [µM]	IC50 [4] [µM]	IC50 (Furin) [µM]	IC50 (Lethal factor) [µM]	IC50 [5] [µM]	permeability [6] [%]	remaining at 0.5 h [7] [%]	inhibition [8]	inhibition [9] [%]	remaining at 1 h [10] [%]	Kd [11] [µM]	Kd [12] [µM]
CCC(C)Nc1nnc(Sc2ncc([N+](=O)[O-])s2)s1 (stereo not given)	3	0.14	> 100	> 100	> 50	> 100	20	7.9	90	–	–	–	–	–
CCCCNc1nnc(Sc2ncc([N+](=O)[O-])s2)s1	–	–	–	–	–	–	–	–	–	inactive	20	–	–	–
COc1ccc(CCNc2nnc(Sc3ncc([N+](=O)[O-])s3)s2)cc1OC	5.7	0.1	> 100	> 100	> 50	> 100	–	76.3	6.05	–	–	68	1.9	–
O=[N+]([O-])c1cnc(Sc2nnc(NCC3CCCO3)s2)s1 (stereo not given)	10	0.47	–	–	–	–	–	–	–	–	–	–	–	–
O=[N+]([O-])c1cnc(Sc2nnc(NCc3ccccc3)s2)s1	–	–	–	–	–	–	–	–	–	inactive	20	–	–	–
CC(C)(C)Nc1nnc(Sc2ncc([N+](=O)[O-])s2)s1	–	–	–	–	–	–	–	–	–	inactive	20	–	–	–
COc1ccc(CNc2nnc(Sc3ncc([N+](=O)[O-])s3)s2)cc1	9.1	0.1	–	–	–	–	21	–	–	–	–	–	–	–
CCNc1nnc(Sc2ncc([N+](=O)[O-])s2)s1	100	10	–	–	–	–	–	–	–	–	–	–	–	–
COCCNc1nnc(Sc2ncc([N+](=O)[O-])s2)s1	4.8	0.16	> 100	> 100	> 50	> 100	8	49.8	79.7	–	–	35	4.2	2.8
O=[N+]([O-])c1cnc(Sc2nnc(O)n2-c2ccc3c(c2)OCCO3)s1	–	0.5	–	–	–	–	–	5.5	–	–	–	0	51.1	8.1
CCCNc1nnc(Sc2ncc([N+](=O)[O-])s2)s1	6.7	0.29	> 100	> 100	> 50	> 100	–	30	48.1	–	–	42	7.2	9.4
